# Measured values from ChEMBL document CHEMBL2203244, “Discovery and optimization of a series of 2-aminothiazole-oxazoles as potent phosphoinositide 3-kinase γ inhibitors” (Bioorg Med Chem Lett, 2012).
# Experiments:
# [1] = biological target: Phosphatidylinositol 4,5-bisphosphate 3-kinase catalytic subunit alpha isoform (Homo sapiens, UniProt P42336); test: Inhibition of human PI3Kalpha using phosphatidylinositol as substrate and [33gammaP]ATP after 2 hrs by scintillation counting
# Outline: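 Recombinant human PI3Kα (20 ng) incubated 2 h at 30 °C in 20 mM Tris–HCl pH 7.4, 5 mM MgCl₂, 5 mM DTT with unlabelled ATP plus [γ-³³P]ATP and lipid vesicles of PtdIns and 25 µM PtdSer (final), with inhibitor or DMSO. Stopped with 25 mM EDTA, captured on phospholipid scintillant-coated plate, PBS-washed, bound counts per second read.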
# [2] = biological target: Phosphatidylinositol 4,5-bisphosphate 3-kinase catalytic subunit gamma isoform (Mus musculus, UniProt Q9JHG7); test: Inhibition of PI3Kgamma in mouse RAW264.7 cells assessed as inhibition of C5a-induced PKB/Akt phosphorylation incubated for 30 mins prior to C5a-induction measured after 5 mins by immunostaining method; assay type: cell-based
# Phosphatidylinositol 4,5-bisphosphate 3-kinase catalytic subunit gamma isoform (Mus musculus, UniProt Q9JHG7), sequence (Q9JHG7 whole entry, canonical isoform): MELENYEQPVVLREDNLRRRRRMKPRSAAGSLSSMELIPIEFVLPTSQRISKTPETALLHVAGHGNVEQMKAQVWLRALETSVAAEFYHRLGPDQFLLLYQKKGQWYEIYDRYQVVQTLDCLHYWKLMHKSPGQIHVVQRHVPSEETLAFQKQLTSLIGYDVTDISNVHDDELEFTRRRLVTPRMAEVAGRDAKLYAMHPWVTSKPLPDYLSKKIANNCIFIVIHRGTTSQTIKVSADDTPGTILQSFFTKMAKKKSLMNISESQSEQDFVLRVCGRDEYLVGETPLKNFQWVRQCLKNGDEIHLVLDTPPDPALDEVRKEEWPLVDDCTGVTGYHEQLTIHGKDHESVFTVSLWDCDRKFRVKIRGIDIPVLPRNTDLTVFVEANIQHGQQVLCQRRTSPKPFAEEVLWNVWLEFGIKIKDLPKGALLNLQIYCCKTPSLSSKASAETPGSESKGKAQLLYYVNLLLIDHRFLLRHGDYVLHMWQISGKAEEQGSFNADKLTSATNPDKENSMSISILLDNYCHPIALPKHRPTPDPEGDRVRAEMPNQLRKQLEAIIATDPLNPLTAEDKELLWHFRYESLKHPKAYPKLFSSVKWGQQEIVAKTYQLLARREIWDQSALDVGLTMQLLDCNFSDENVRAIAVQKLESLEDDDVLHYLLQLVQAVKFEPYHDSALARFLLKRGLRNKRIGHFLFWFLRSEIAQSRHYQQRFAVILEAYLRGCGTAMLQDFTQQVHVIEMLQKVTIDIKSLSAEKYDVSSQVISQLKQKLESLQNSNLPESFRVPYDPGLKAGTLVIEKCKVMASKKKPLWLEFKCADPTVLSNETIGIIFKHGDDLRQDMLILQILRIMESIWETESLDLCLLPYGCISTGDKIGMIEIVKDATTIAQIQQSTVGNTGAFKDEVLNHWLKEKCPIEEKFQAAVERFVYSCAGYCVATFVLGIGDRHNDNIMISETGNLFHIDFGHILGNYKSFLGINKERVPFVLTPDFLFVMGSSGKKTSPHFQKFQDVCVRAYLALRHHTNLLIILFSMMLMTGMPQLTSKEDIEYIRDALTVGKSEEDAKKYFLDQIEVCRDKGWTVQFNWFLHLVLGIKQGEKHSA
# Outline: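 Raw264.7 murine macrophage-like cells seeded at 8 × 10⁶ per well, grown 24 h, switched to serum-free 0.1% BSA medium for 3 h at 37 °C. Pretreated with or without a range of inhibitor concentrations for 30 min, then stimulated with 5 nM C5a for 5 min at 37 °C. PKB/Akt phosphorylation scored as the cellular read-out.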
# [3] = biological target: T1, Phosphatidylinositol 4,5-bisphosphate 3-kinase catalytic subunit gamma isoform (Homo sapiens, UniProt P48736); test: Inhibition of human PI3Kgamma using phosphatidylinositol as substrate and [33gammaP]ATP after 2 hrs by scintillation counting
# T1 sequence (P48736 whole entry, canonical isoform): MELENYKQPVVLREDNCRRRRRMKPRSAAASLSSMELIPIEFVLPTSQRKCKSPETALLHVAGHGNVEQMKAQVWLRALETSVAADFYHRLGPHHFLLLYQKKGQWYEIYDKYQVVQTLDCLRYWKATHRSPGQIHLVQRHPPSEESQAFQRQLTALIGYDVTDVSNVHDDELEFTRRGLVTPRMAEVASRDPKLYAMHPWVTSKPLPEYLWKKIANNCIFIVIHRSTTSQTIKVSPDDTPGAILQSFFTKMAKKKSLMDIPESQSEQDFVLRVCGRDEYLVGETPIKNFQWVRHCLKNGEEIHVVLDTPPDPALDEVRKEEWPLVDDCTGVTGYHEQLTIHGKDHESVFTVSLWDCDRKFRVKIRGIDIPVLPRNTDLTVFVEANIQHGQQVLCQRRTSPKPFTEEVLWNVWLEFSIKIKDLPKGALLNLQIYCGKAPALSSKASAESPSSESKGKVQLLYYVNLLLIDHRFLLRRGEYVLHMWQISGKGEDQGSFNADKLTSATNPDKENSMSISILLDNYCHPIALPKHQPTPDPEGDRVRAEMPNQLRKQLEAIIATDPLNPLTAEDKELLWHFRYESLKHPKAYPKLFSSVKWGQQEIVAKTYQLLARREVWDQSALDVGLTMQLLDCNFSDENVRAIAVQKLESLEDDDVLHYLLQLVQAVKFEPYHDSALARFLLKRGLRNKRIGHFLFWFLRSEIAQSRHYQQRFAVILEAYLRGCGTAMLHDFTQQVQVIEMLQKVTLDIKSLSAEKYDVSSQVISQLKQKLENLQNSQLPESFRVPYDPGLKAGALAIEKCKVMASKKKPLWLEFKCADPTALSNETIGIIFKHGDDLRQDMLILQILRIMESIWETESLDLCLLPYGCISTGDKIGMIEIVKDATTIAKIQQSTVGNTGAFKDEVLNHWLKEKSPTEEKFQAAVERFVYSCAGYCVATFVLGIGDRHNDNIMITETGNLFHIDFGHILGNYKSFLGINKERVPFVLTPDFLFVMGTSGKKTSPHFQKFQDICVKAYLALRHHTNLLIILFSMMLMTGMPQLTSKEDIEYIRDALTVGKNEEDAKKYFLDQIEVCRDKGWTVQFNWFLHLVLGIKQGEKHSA
# Outline: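 Recombinant human PI3Kγ (20 ng) incubated 2 h at 30 °C with test inhibitor or DMSO in 20 mM Tris–HCl pH 7.4, 5 mM MgCl2, 5 mM DTT, with ATP/[33P]ATP and PtdIns/PtdSer lipid vesicles as substrate. Reaction stopped with 25 mM EDTA. Product captured on phospholipid scintillant-coated plates, washed with PBS, and bound radioactivity counted by scintillation.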
# Homo sapiens = species on record: Homo sapiens; test: Selectivity ratio of IC50 for human PI3Kalpha to IC50 for human PI3Kgamma
# Outline: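 Human PI3Kα and PI3Kγ (20 ng each) assayed by the same radiometric lipid-kinase procedure: 2 h at 30 °C, pH 7.4 Tris buffer with MgCl2 and DTT, [33P]ATP and PtdIns/PtdSer vesicles, stopped with EDTA, captured on scintillant-coated plates and counted. Ratio taken as the PI3Kα IC50 divided by the PI3Kγ IC50.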
# [4] = biological target: T1, Phosphatidylinositol 4,5-bisphosphate 3-kinase catalytic subunit gamma isoform
# [5] = Permeability of the compound at pH 6.2 by PAMPA assay; assay type: ADME; details: read-out: permeability
# Outline: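 PAMPA membrane permeability measured at pH 6.2, reported as Pe in cm/s.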
# [6] = Aqueous solubility of the compound; assay type: physicochemical; details: water (aqueous)
# Outline: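 Solubility determined in water.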
# Phosphatidylinositol 4,5-bisphosphate 3-kinase catalytic subunit alpha isoform, sequence (P42336 whole entry, canonical isoform): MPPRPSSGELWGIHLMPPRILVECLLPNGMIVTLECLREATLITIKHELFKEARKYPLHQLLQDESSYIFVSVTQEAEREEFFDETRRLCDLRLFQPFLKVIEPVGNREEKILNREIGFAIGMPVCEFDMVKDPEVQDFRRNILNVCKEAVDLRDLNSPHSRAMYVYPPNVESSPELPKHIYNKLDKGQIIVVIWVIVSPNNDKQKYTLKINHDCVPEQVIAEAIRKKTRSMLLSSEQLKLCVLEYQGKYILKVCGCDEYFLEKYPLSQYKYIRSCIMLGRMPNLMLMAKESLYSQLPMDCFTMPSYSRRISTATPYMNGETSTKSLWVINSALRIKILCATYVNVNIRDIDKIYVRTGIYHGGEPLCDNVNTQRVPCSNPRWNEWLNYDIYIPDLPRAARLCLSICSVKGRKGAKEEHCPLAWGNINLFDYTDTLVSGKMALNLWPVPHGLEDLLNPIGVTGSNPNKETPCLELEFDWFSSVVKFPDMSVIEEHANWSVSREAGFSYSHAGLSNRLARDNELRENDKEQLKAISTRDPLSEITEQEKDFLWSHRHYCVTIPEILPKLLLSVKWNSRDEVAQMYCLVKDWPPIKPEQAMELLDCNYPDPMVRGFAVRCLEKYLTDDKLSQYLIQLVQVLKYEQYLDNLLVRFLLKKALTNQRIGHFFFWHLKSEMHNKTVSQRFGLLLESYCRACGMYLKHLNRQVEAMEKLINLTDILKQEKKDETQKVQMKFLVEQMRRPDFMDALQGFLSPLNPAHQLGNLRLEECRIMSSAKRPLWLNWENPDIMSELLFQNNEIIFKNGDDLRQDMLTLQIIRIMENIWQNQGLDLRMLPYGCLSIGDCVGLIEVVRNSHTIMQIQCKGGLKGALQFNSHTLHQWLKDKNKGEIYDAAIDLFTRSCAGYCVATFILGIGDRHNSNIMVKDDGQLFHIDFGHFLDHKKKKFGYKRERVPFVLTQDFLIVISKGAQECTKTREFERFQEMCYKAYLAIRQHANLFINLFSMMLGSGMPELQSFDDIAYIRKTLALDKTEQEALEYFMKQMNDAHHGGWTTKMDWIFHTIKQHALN
Structure (SMILES),IC50 [1] [nM],IC50 [2] [nM],IC50 [3] [nM],Ratio IC50 (Homo sapiens),IC50 [4] [nM],Papp [5] [×10⁻⁶ cm/s],solubility [6] [µg/mL]
CC(=O)Nc1nc(C)c(-c2cnc(Nc3cccnc3)o2)s1,102,431,12,9,,,
CC(=O)Nc1nc(C)c(-c2csc(Nc3cccc(C(=O)O)c3)n2)s1,,,,,5,,
CC(=O)Nc1nc(C)c(-c2cnc(-c3cccnc3)o2)s1,46,59,3,15,,77.3,0.39
CC(=O)Nc1nc(C)c(-c2cnc(Nc3ccc(Cl)cc3)o2)s1,,,346,,,,
CC(=O)Nc1nc(C)c(-c2cnc(Sc3cccnc3)o2)s1,112,279,16,7,,,
CC(=O)Nc1nc(C)c(-c2cnc(CO)o2)s1,,,161,,,,
COc1ncc(-c2sc(NC(C)=O)nc2C)o1,,,250,,,,
CC(=O)Nc1nc(C)c(-c2cnc(CC(F)(F)F)o2)s1,43,88,10,4,,,
CC(=O)Nc1nc(C)c(-c2cnc(N3CCCC(O)C3)o2)s1 (stereo not given),,237,14,,,,
CC(=O)Nc1nc(C)c(-c2cnc(Cc3cccnc3)o2)s1,,,95,,,,
CC(=O)Nc1nc(C)c(-c2cnc(Nc3ccc(Cl)nc3)o2)s1,,1040,24,,,,
CC(=O)Nc1nc(C)c(-c2cnc(C)o2)s1,,,181,,,,

# Results, then the molecule that gave them:
IC50 [1] [nM],IC50 [2] [nM],IC50 [3] [nM],Ratio IC50 (Homo sapiens),IC50 [4] [nM],Papp [5] [×10⁻⁶ cm/s],solubility [6] [µg/mL],Structure (SMILES)
,> 10000,223,,,,,CC(=O)Nc1nc(C)c(-c2cnc(Cc3cccc(C(=O)O)c3)o2)s1
195,222,12,16,,,,CC(=O)Nc1nc(C)c(-c2cnc(S(C)(=O)=O)o2)s1
,1670,117,,,,,CC(=O)Nc1nc(C)c(-c2cnc(Oc3cccnc3)o2)s1
328,> 10000,12,27,,1.4,,CC(=O)Nc1nc(C)c(-c2cnc(Nc3cccc(C(=O)O)c3)o2)s1
15,113,3,5,,88.4,35.2,CC(=O)Nc1nc(C)c(-c2cnc(C(C)(C)C)o2)s1
,1220,46,,,,,CC(=O)Nc1nc(C)c(-c2cnc(N(C)C)o2)s1
,369,25,,,,,CC(=O)Nc1nc(C)c(-c2cnc(C(C)(C)O)o2)s1
,322,22,,,,,CSc1ncc(-c2sc(NC(C)=O)nc2C)o1
,599,24,,,,,CC(=O)Nc1nc(C)c(-c2cnc(N3CCOCC3)o2)s1
